ChEMBL document CHEMBL2203216, “Fluoride enhances the activity of fungicides that destabilize cell membranes” (2012)
Active and inactive are the calls of the source. The calls are words filed in the database; no cut-off is given here. Numbered stars: 1 amine (or outer) side, 2 acyl side, 3 side chain; on linkers, the order of the positions; unused ones are H or OH. Bridge positions count the residues as written; N and C are the ends. Square brackets hold non-standard residues; d marks the D form. Peptide text beside a SMILES is read from it. * marks the point of attachment. Orn(4R-OH,5R-OH) = O=C([C@H](C[C@@H](O)[C@@H](O)N[*:3])N[*:1])[*:2]; hTyr(3S-OH,4S-OH) = N[C@H](C(=O)O)[C@H](O)[C@@H](O)c1ccc(O)cc1; Pro(3S-OH,4S-Me) = C[C@H]1CN[C@H](C(=O)O)[C@H]1O; Palmitoyl = CCCCCCCCCCCCCCCC(=O)*; Hyp = O=C(O)[C@@H]1C[C@@H](O)CN1

Tests used:
Saccharomyces cerevisiae [1] = test: Antifungal activity against Saccharomyces cerevisiae MYH 500 assessed as growth inhibition in presence of 80 mM sodium fluoride after 9 hrs; format: functional, organism-based
In short: (§1)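 S. cerevisiae growth in liquid medium with amphotericin B over a concentration series, plus a fixed 30 mM or 80 mM of NaF, KCl or NaCl. Cultures were shaken at 30°C for 9 h.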

Saccharomyces cerevisiae [2] = test: Antifungal activity against Saccharomyces cerevisiae MYH 500 assessed as growth inhibition in presence of 30 mM sodium fluoride after 9 hrs; format: functional, organism-based; in short: as §1
Saccharomyces cerevisiae [3] = test: Antifungal activity against Saccharomyces cerevisiae MYH 500 assessed as growth inhibition in presence of 30 mM sodium fluoride after 48 hrs relative to untreated control; format: functional
Saccharomyces cerevisiae [4] = test: Antifungal activity against Saccharomyces cerevisiae MYH 500 assessed as growth inhibition in presence of 80 mM NaCl after 9 hrs; format: functional, organism-based; in short: as §1
Neurospora crassa [5] = test: Antifungal activity against Neurospora crassa FGSC 2225 assessed as growth inhibition in presence of 10 mM sodium fluoride after 24 hrs relative to untreated control; format: functional
In short: (§2)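 Filamentous fungus grown in liquid medium tubes with fluoride plus a drug series. Growth was scored visually after 24 h. The endpoint was the lowest concentration tube showing little or no visible growth.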

Saccharomyces cerevisiae [6] = test: Antifungal activity against Saccharomyces cerevisiae MYH 500 assessed as growth inhibition in presence of 30 mM Kcl after 9 hrs; format: functional, organism-based; in short: as §1
Saccharomyces cerevisiae [7] = test: Antifungal activity against Saccharomyces cerevisiae MYH 500 assessed as growth inhibition in presence of 80 mM sodium fluoride after 48 hrs relative to untreated control; format: functional
Saccharomyces cerevisiae [8] = test: Antifungal activity against Saccharomyces cerevisiae MYH 500 assessed as growth inhibition at 300 nM after 48 hrs; format: functional, organism-based
In short: (§3)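 S. cerevisiae growth curves in liquid medium over 48 h. Amphotericin B was tested alone or at a fixed 10 nM or 20 nM with a range of sodium fluoride concentrations. Growth was followed as culture density.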

Saccharomyces cerevisiae [9] = test: Antifungal activity against Saccharomyces cerevisiae MYH 500 at 10 nM after 48 hrs; format: functional, organism-based; in short: as §3
Neurospora crassa [10] = test: Antifungal activity against Neurospora crassa FGSC 2225 assessed as growth inhibition at 300 nM after 24 hrs; format: functional, organism-based
In short: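 N. crassa, a filamentous fungus, was grown in liquid medium with amphotericin B for 24 h. Growth was scored visually in tubes, and the lowest concentration showing little or no visible growth was noted.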

Neurospora crassa [11] = test: Antifungal activity against Neurospora crassa FGSC 2225 assessed as growth inhibition in presence of 30 mM sodium fluoride after 24 hrs relative to untreated control; format: functional; in short: as §2
Aspergillus nidulans [12] = test: Antifungal activity against Aspergillus nidulans ATCC 38163 assessed as growth inhibition in presence of 10 mM sodium fluoride after 24 hrs; format: functional, organism-based
Saccharomyces cerevisiae [13] = test: Antifungal activity against Saccharomyces cerevisiae MYH 500 assessed as growth inhibition in presence of 30 mM NaCl after 9 hrs; format: functional, organism-based; in short: as §1
Aspergillus nidulans [14] = test: Antifungal activity against Aspergillus nidulans ATCC 38163 assessed as growth inhibition in presence of 30 mM sodium fluoride after 24 hrs; format: functional, organism-based
Saccharomyces cerevisiae [15] = test: Potentiation of fluoride-induced antimicrobial effect against Saccharomyces cerevisiae MYH 500 assessed as increase in growth inhibition at 10 nM in presence of 30 to 100 mM sodium fluoride after 48 hrs; format: functional, organism-based; in short: as §3
Saccharomyces cerevisiae [16] = test: Antifungal activity against Saccharomyces cerevisiae MYH 500 assessed as growth inhibition in presence of 80 mM Kcl after 9 hrs; format: functional, organism-based; in short: as §1
Saccharomyces cerevisiae [17] = test: Potentiation of fluoride-induced antimicrobial effect against Saccharomyces cerevisiae MYH 500 assessed as increase in growth inhibition at 10 nM in presence of 60 mM sodium fluoride after 48 hrs; format: functional, organism-based; in short: as §3
Saccharomyces cerevisiae [18] = test: Antifungal activity against Saccharomyces cerevisiae MYH 500 at 30 to 70 nM after 48 hrs; format: functional, organism-based; in short: as §3
Saccharomyces cerevisiae [19] = test: Potentiation of fluoride-induced antimicrobial effect against Saccharomyces cerevisiae MYH 500 assessed as increase in growth inhibition at 20 nM in presence of 30 to 100 mM sodium fluoride after 48 hrs; format: functional, organism-based; in short: as §3
Saccharomyces cerevisiae [20] = test: Antifungal activity against Saccharomyces cerevisiae MYH 500 assessed as growth inhibition at 3 mM in presence of 30 mM sodium fluoride after 24 hrs relative to untreated control; format: functional, organism-based
Saccharomyces cerevisiae [21] = test: Antifungal activity against Saccharomyces cerevisiae MYH 500 assessed as growth inhibition at 3 mM after 48 hrs; format: functional, organism-based
Saccharomyces cerevisiae [22] = test: Antifungal activity against Saccharomyces cerevisiae MYH 500 assessed as growth inhibition at 3 mM in presence of 30 mM sodium fluoride after 48 hrs relative to untreated control; format: functional

CCC(C)n1ncn(-c2ccc(N3CCN(c4ccc(OCC5COC(Cn6cncn6)(c6ccc(Cl)cc6Cl)O5)cc4)CC3)cc2)c1=O (centres undefined)
growth inhibition (GI) (Saccharomyces cerevisiae [1]): inactive | growth inhibition (GI) (Saccharomyces cerevisiae [2]): inactive

CN(C/C=C/C#CC(C)(C)C)Cc1cccc2ccccc12
growth inhibition (GI) (Saccharomyces cerevisiae [1]): inactive | growth inhibition (GI) (Saccharomyces cerevisiae [2]): inactive

Cc1cccc(N(C)C(=S)Oc2ccc3ccccc3c2)c1
growth inhibition (GI) (Saccharomyces cerevisiae [1]): inactive | growth inhibition (GI) (Saccharomyces cerevisiae [2]): inactive

CCCCCCCCCCCCCCCC(=O)N[C@H]1C[C@@H](O)[C@@H](O)NC(=O)[C@@H]2[C@@H](O)[C@@H](C)CN2C(=O)[C@H]([C@@H](C)O)NC(=O)[C@H]([C@H](O)[C@@H](O)c2ccc(O)cc2)NC(=O)[C@@H]2C[C@@H](O)CN2C(=O)[C@H]([C@@H](C)O)NC1=O (Palmitoyl-[Orn(4R-OH,5R-OH)]T[Hyp][hTyr(3S-OH,4S-OH)]T[Pro(3S-OH,4S-Me)]; lactam 1-C)
growth inhibition (GI) (Saccharomyces cerevisiae [2]): inactive

C[C@@H]1[C@H](O)[C@@H](C)/C=C/C=C/C=C/C=C/C=C/C=C/C=C/[C@H](O[C@@H]2O[C@H](C)[C@@H](O)[C@H](N)[C@@H]2O)C[C@@H]2O[C@](O)(C[C@@H](O)C[C@@H](O)[C@H](O)CC[C@@H](O)C[C@@H](O)CC(=O)O[C@H]1C)C[C@H](O)[C@H]2C(=O)O [AMPHOTERICIN B]
fold change (FC) (Saccharomyces cerevisiae [3]): 10 | growth inhibition (GI) (Saccharomyces cerevisiae [4]): Active | fold change (FC) (Neurospora crassa [5]): 4 | growth inhibition (GI) (Saccharomyces cerevisiae [6]): Active | fold change (FC) (Saccharomyces cerevisiae [7]): 30 | growth inhibition (GI) (Saccharomyces cerevisiae [8]): Active | Activity (Saccharomyces cerevisiae [9]): inactive | growth inhibition (GI) (Neurospora crassa [10]): inactive | fold change (FC) (Neurospora crassa [11]): 10 | growth inhibition (GI) (Aspergillus nidulans [12]): Active | growth inhibition (GI) (Saccharomyces cerevisiae [13]): Active | growth inhibition (GI) (Aspergillus nidulans [14]): Active | growth inhibition (GI) (Saccharomyces cerevisiae [15]): Active | growth inhibition (GI) (Saccharomyces cerevisiae [16]): Active | growth inhibition (GI) (Saccharomyces cerevisiae [17]): Active | Activity (Saccharomyces cerevisiae [18]): inactive | growth inhibition (GI) (Saccharomyces cerevisiae [19]): Active

N=C(N)NCCC[C@@H]1NC(=O)[C@H](CCCNC(=N)N)NC(=O)[C@H](CCCNC(=N)N)NC(=O)[C@H](CCCNC(=N)N)NC(=O)[C@H](CCCNC(=N)N)NC(=O)[C@H](CCCNC(=N)N)NC(=O)[C@H](CCCNC(=N)N)NC1=O [NOVEXATIN]
growth inhibition (GI) (Saccharomyces cerevisiae [20]): Active | growth inhibition (GI) (Saccharomyces cerevisiae [21]): Active | fold change (FC) (Saccharomyces cerevisiae [22]): >3

NYSTATIN
growth inhibition (GI) (Saccharomyces cerevisiae [1]): Active | growth inhibition (GI) (Saccharomyces cerevisiae [2]): Active
